Assay results reported in article PMC5033713 (Neuron, 2016).

Key:
Format in all cases: cell-based
GluA2 S788A = GluA2 S788A (Rattus norvegicus, UniProt P19491, S809A); test: Whole-cell patch-clamp, current inhibition of alanine mutant S788A; conditions: S788 alanine substitution versus wild-type
Summary of the method: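 Alanine-substituted GluA2 transiently expressed in HEK293 cells. Whole-cell currents evoked by Glu via rapid theta-pipette solution exchange, co-applied with graded noncompetitive inhibitor concentrations. Normalized current concentration dependencies fitted with the logistic equation. Mutant IC50 expressed relative to the wild-type receptor value.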

GluA2F623A = GluA2F623A (Rattus norvegicus, UniProt P19491, F644A); test: Whole-cell patch-clamp, current inhibition of alanine mutant GluA2F623A
GluA2Del = GluA2Del (Rattus norvegicus, UniProt P19491, C610A/DEL399-404/DEL566-584/E587D/G405E/N256E/N406D/N413Q/S585D/S586T/V397L, form not given); conditions: for voltage dependence of current inhibition: GluA2Del receptor-mediated current; for Hill coefficient (nHill): GluA2Del, HEK293, 3 mM Glu co-application, −60 mV, 30 μM CTZ, logistic fit
GluA2D519A = GluA2D519A (Rattus norvegicus, UniProt P19491, D540A); test: Whole-cell patch-clamp, current inhibition of alanine mutant GluA2D519A
Summary of the method: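 Rat GluA2 D519A transiently expressed in HEK293 cells (Lipofectamine 2000). Whole-cell recording at −60 mV with piezo-driven theta-pipette fast solution exchange. 500 ms co-applications of 3 mM Glu with graded test compound concentrations, 30 μM CTZ present throughout, Glu alone as control. Logistic fits of normalized currents gave IC50 and nHill, n = 7 cells. IC50 also expressed relative to wild-type.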

GluA2WT = GluA2WT (Rattus norvegicus, UniProt P19491); conditions: for voltage dependence of current inhibition: GluA2WT receptor-mediated current; for Hill coefficient (nHill): GluA2WT, HEK293, 3 mM Glu co-application, −60 mV, 30 μM CTZ, logistic fit
GluA2 S615A = GluA2 S615A (Rattus norvegicus, UniProt P19491, S636A); test: Whole-cell patch-clamp, current inhibition of alanine mutant S615A

Row | Structure (SMILES) | effect of substitution on inhibition (GluA2 S788A) | change in IC50 value compared to wild-type (GluA2F623A; F623A mutant) | voltage dependence of current inhibition (GluA2Del) | Hill coefficient (nHill) (GluA2Del) | effect of substitution on inhibition (GluA2D519A; D519 alanine substitution versus wild-type) | IC50 (GluA2WT) [µM] | voltage dependence of current inhibition (GluA2WT) | Hill coefficient (nHill) (GluA2WT) | change in IC50 value compared to wild-type (GluA2 S615A) | IC50 (GluA2F623A) [µM] | nHill (GluA2F623A; F623A mutant, 3 mM Glu, −60 mV, 30 μM CTZ) | IC50 (GluA2D519A) [µM] | nHill (GluA2D519A; D519A mutant, 3 mM Glu, −60 mV, 30 μM CTZ)
1 | N#Cc1ccccc1-c1cc(-c2ccccn2)cn(-c2ccccc2)c1=O [PMP, perampanel] | no appreciable effect | two orders of magnitude increase | voltage independent | 1.08 ± 0.04 | no appreciable effect | 0.89 ± 0.07 | voltage independent | 1.08 ± 0.05 |  |  |  |  | 
2 | CNC(=O)N1N=C(c2ccc(N)cc2)c2cc3c(cc2CC1C)OCO3 (stereo not shown) [GYKI, GYKI 53655] | Reduced affinity |  | voltage independent | 1.29 ± 0.08 |  | 14.5 ± 1.6 | voltage independent | 1.29 ± 0.08 | two orders of magnitude increase | 153 ± 8 | 1.18 ± 0.07 | 3.8 ± 0.58 | 1.58 ± 0.12
